Test results: article PMC10500580 (ACS Omega, 2023)

Legend:
α-amylase = target: T1, α-amylase (Homo sapiens, UniProt P04746); assay: In vitro antidiabetic; format: biochemical
T1 sequence (P04746 16-511): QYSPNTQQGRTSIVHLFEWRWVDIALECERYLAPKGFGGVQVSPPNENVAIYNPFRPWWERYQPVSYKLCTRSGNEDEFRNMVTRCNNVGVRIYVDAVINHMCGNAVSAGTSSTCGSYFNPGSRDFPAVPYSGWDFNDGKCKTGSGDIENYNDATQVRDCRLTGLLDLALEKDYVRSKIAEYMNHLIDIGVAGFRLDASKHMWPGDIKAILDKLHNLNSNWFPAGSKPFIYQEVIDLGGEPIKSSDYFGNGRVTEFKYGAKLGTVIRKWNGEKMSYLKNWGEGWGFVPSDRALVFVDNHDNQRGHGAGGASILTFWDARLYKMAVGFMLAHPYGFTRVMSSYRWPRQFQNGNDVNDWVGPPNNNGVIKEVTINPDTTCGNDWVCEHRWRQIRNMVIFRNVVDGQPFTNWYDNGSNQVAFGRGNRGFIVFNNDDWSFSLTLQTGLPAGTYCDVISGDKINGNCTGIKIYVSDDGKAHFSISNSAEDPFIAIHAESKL

Antioxidant = settings: read-out: IC50 antioxidant activity; DPPH, absorbance at 517 nm
In short: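 Test compound stocks at 22 mg/mL, diluted to working concentrations. DPPH radical was prepared at 4 mg per 100 mL pure methanol. Sample dilution and DPPH solution were mixed 1:2 by volume and left undisturbed overnight. Ascorbic acid in water served as the reference and was treated the same way. Absorbance was read at 517 nm, in triplicate.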

Compound	IC50 (α-amylase)	inhibition against diabetes (in words) (α-amylase; conclusion, qualitative grade)	IC50 (Antioxidant)
CC(C)CCCCCOC(=O)c1ccccc1C(=O)OCCCCCC(C)C [HR5, bis (6-methylheptyl) phthalate]	11.7 µM	excellent inhibition	15.6 µM
C=CCOC(=O)c1ccccc1C(=O)OCC [HR3, 1-allyl 2-ethyl phthalate]	–	–	15.1 µM
